pIC50: −log10 of the molar value.
Species on record: Cavia porcellus
Assay: Relative potency to that of normorphine in the electrically stimulated Guinea pig ileum test
Format: functional
Outline: (§1)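 Electrically evoked twitch of guinea pig tissue. IC50, the concentration giving 50% inhibition of the twitch, was calculated by linear regression. Potency was expressed relative to normorphine assayed on the same tissues.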

| Compound | Relative potency |
| --- | --- |
| CN1CCC2(CC1)c1ccccc1Oc1c(CO)cccc12 | 0.004 |
| CN1CCC2(CC1)c1cccc(O)c1Oc1cccc(Cl)c12 | 0.031 |
| c1ccc(NCCN2CCC3(CC2)c2ccccc2Oc2ccccc23)cc1 | 3.5 |
| COc1cccc2c1C1(CCN(C)CC1)c1cccc(O)c1O2 | 0.094 |
| CN1CCC2(CC1)c1ccccc1Oc1c(S)cccc12 | 0.001 |
| CN1CCC2(CC1)c1ccccc1Oc1c(N)cccc12 | 0.055 |
| CC(=O)Nc1cccc2c1Oc1ccccc1C21CCN(C)CC1 | 0.008 |
| Cc1cccc2c1C1(CCN(C)CC1)c1cccc(O)c1O2 | 0.237 |
| CC(=O)Oc1cccc2c1Oc1ccccc1C21CCN(C)CC1 | 1 |
| CN1CCC2(CC1)c1ccccc1Oc1c(O)cccc12 | 0.175 |
| CN1CCC2(CC1)c1cccc(O)c1Oc1cccc(F)c12 | 0.16 |
| CCC(=O)C(CC(C)N(C)C)(c1ccccc1)c1ccccc1 (stereo not drawn) [METHADONE] | 0.91 |

Species on record: Cavia porcellus
Assay: Concentration to produce 50%inhibition of the electrically evoked twitch in guinea pig
Format: functional
Outline: as §1

| Compound | pIC50 |
| --- | --- |
| Oc1ccc2c3c1O[C@H]1[C@@H](O)C=C[C@H]4[C@@H](C2)NCC[C@@]341 [NORMORPHINE] | 7.50 |
